From ChEMBL document CHEMBL1137729, “Synthesis, evaluation and 3D QSAR analysis of novel estradiol-RGD octapeptide conjugates with oral anti-osteoporosis activity” (Eur J Med Chem, 2009)
Residues, ends and D or L forms follow the SMILES beside them. *: point of attachment. Succinyl(O17-estradiol) = C[C@]12CC[C@@H]3c4ccc(O)cc4CC[C@H]3[C@@H]1CC[C@@H]2OC(=O)CCC(=O)*; Acetyl(estradiol-3-yloxy) = C[C@]12CC[C@@H]3c4ccc(OCC(=O)*)cc4CC[C@H]3[C@@H]1CC[C@@H]2O

What was measured:
Mus musculus [1] = assay: Toxicity in ovariectomized ICR mouse assessed as lung weight at 110.3 nmol/kg, po treated for 4 weeks measured after 1 day of last treatment; assay type: organism-based; settings: in vivo, 24 h
How it was run: (§1)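 OVX mice dosed orally once daily with 110.3 nmol/kg in 0.5% carboxymethylcellulose for 4 weeks. The day after the last dose, mice were anesthetized with pentobarbital (40.0 mg/kg ip) and killed; uteri, lungs, livers and spleens were removed and weighed directly and their morphology noted.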

Mus musculus [2] = assay: Antiosteoporosis activity in ovariectomized ICR mouse assessed as phosphorous content in femur at 110.3 nmol/kg, po treated for 4 weeks measured after 1 day of last treatment by molybdenum blue method; assay type: functional
Mus musculus [3] = assay: Toxicity in ovariectomized ICR mouse assessed as effect on tail bleeding time at 110.3 nmol/kg, po treated for 4 weeks measured after 30 mins of last treatment; assay type: organism-based; settings: in vivo, 0.5 h
How it was run: (§2)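 OVX mice received 110.3 nmol/kg orally in 0.5% carboxymethylcellulose daily for 4 weeks. At 30 and 90 min after the last dose, a 2 mm tail cut was made with the mouse in a tube holder; blood was blotted every 30 s until bleeding stopped, and the time was recorded as bleeding time.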

Mus musculus [4] = assay: Antiosteoporosis activity in ovariectomized ICR mouse assessed as mineral content in femur at 110.3 nmol/kg, po treated for 4 weeks measured after 1 day of last treatment; assay type: functional
How it was run: (§3)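 Female mice, ovariectomized (sham: laparotomy only); from day 5 post-surgery dosed orally once daily with 110.3 nmol/kg in 0.2 ml 0.5% carboxymethylcellulose for 4 weeks (vehicle to OVX/sham). Left femur taken the day after the last dose, cleaned of muscle, length measured, defatted in chloroform–methanol (2:1, 2×3 h), dried 120 °C 6 h and weighed, ashed 800 °C 8 h and weighed. Mineral content = ash/dry weight; femur ash dissolved in 6 N HCl, diluted, calcium by o-methylphenolphthalein complexone. n = 12.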

Mus musculus [5] = assay: Antiosteoporosis activity in ovariectomized ICR mouse assessed as weight of femur ash at 110.3 nmol/kg, po treated for 4 weeks measured after 1 day of last treatment; assay type: functional; how it was run: as §3
Mus musculus [6] = assay: Antiosteoporosis activity in ovariectomized ICR mouse assessed as weight of dry femur at 110.3 nmol/kg, po treated for 4 weeks measured after 1 day of last treatment; assay type: functional
How it was run: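 Left femur taken the day after the last dose, cleaned of muscle, length measured, defatted in chloroform–methanol (2:1, 2×3 h), dried 120 °C 6 h and weighed, ashed 800 °C 8 h and weighed. Mineral content = ash/dry weight; femur ash dissolved in 6 N HCl, diluted, calcium by o-methylphenolphthalein complexone. n = 12.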

Mus musculus [7] = assay: Antiosteoporosis activity in ovariectomized ICR mouse assessed as phosphorous level in serum at 110.3 nmol/kg, po treated for 4 weeks measured after 1 day of last treatment by molybdenum blue method; assay type: functional
How it was run: (§4)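 Ovariectomized female mice dosed orally with 110.3 nmol/kg in 0.5% carboxymethylcellulose once daily for 4 weeks, starting day 5 after surgery. Blood taken from the orbit the day after the last dose, stood 30 min, centrifuged 3000g for 20 min, serum stored at −20 °C. Calcium read by o-methylphenolphthalein complexone; phosphorus by molybdenum blue.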

Mus musculus [8] = assay: Toxicity in ovariectomized ICR mouse assessed as effect on tail bleeding time at 110.3 nmol/kg, po treated for 4 weeks measured after 90 mins of last treatment; assay type: organism-based; settings: in vivo, 1.5 h; how it was run: as §2
Mus musculus [9] = assay: Toxicity in ovariectomized ICR mouse assessed as spleen weight at 110.3 nmol/kg, po treated for 4 weeks measured after 1 day of last treatment; assay type: organism-based; settings: in vivo, 24 h; how it was run: as §1
Mus musculus [10] = assay: Antiosteoporosis activity in ovariectomized ICR mouse assessed as calcium level in serum at 110.3 nmol/kg, po treated for 4 weeks measured after 1 day of last treatment by o-methyl-phenolphthalein method; assay type: functional; how it was run: as §4
Mus musculus [11] = assay: Toxicity in ovariectomized ICR mouse assessed as liver weight at 110.3 nmol/kg, po treated for 4 weeks measured after 1 day of last treatment; assay type: organism-based; settings: in vivo, 24 h; how it was run: as §1
Mus musculus [12] = assay: Toxicity in ovariectomized ICR mouse assessed as kidney weight at 110.3 nmol/kg, po treated for 4 weeks measured after 1 day of last treatment; assay type: organism-based; settings: in vivo, 24 h
Mus musculus [13] = assay: Antiosteoporosis activity in ovariectomized ICR mouse assessed as length of femur at 110.3 nmol/kg, po treated for 4 weeks measured after 1 day of last treatment; assay type: functional; how it was run: as §3
Mus musculus [14] = assay: Toxicity in ovariectomized ICR mouse assessed as effect on uterine weight at 110.3 nmol/kg, po treated for 4 weeks measured after 1 day of last treatment; assay type: organism-based; settings: in vivo, 24 h; how it was run: as §1
Mus musculus [15] = assay: Antiosteoporosis activity in ovariectomized ICR mouse assessed as calcium content in femur at 110.3 nmol/kg, po treated for 4 weeks measured after 1 day of last treatment by o-methyl-phenolphthalein; assay type: functional; how it was run: as §3

| Structure (SMILES) | Activity (Mus musculus [1]) [g] | Activity (Mus musculus [2]) [%] | Time (Mus musculus [3]) [s] | Activity (Mus musculus [4]) [%] | Activity (Mus musculus [5]) [mg] | Activity (Mus musculus [6]) [mg] | Activity (Mus musculus [7]) [mM] | Time (Mus musculus [8]) [s] | Activity (Mus musculus [9]) [g] | Activity (Mus musculus [10]) [mM] | Activity (Mus musculus [11]) [g] | Activity (Mus musculus [12]) [g] | Activity (Mus musculus [13]) [cm] | Activity (Mus musculus [14]) [g] | Activity (Mus musculus [15]) [%] |
| --- | --- | --- | --- | --- | --- | --- | --- | --- | --- | --- | --- | --- | --- | --- | --- |
| C[C@]12CC[C@@H]3c4ccc(OCC(=O)N[C@@H](CCCNC(=N)N)C(=O)NCC(=O)N[C@@H](CC(=O)O)C(=O)N[C@@H](Cc5ccccc5)C(=O)O)cc4CC[C@H]3[C@@H]1CC[C@@H]2O ({Acetyl(estradiol-3-yloxy)}-RGDF-OH) | 0.112 | 20.09 | 557 | 0.596 | 33.56 | 53.87 | 3.19 | 560 | 0.177 | 3.24 | 1.336 | 0.159 | 1.669 | 0.067 | 57.42 |
| CC(C)[C@H](NC(=O)[C@H](CC(=O)O)NC(=O)CNC(=O)[C@H](CCCNC(=N)N)NC(=O)COc1ccc2c(c1)CC[C@@H]1[C@@H]2CC[C@]2(C)[C@@H](O)CC[C@@H]12)C(=O)O ({Acetyl(estradiol-3-yloxy)}-RGDV-OH) | 0.109 | 20.24 | 569 | 0.611 | 33.99 | 53.97 | 2.99 | 577 | 0.133 | 3.22 | 1.4 | 0.167 | 1.67 | 0.064 | 57.84 |
| C[C@]12CC[C@@H]3c4ccc(OCC(=O)N[C@@H](CCCNC(=N)N)C(=O)NCC(=O)N[C@@H](CC(=O)O)C(=O)N[C@@H](Cc5ccccc5)C(=O)N[C@@H](CCCNC(=N)N)C(=O)NCC(=O)N[C@@H](CC(=O)O)C(=O)N[C@@H](Cc5ccccc5)C(=O)O)cc4CC[C@H]3[C@@H]1CC[C@@H]2O ({Acetyl(estradiol-3-yloxy)}-RGDFRGDF-OH) | 0.119 | 21.33 | 592 | 0.623 | 36.74 | 56.96 | 3.01 | 585 | 0.131 | 3.05 | 1.439 | 0.169 | 1.641 | 0.061 | 63.92 |
| C[C@]12CC[C@@H]3c4ccc(OCC(=O)N[C@@H](CCCNC(=N)N)C(=O)NCC(=O)N[C@@H](CC(=O)O)C(=O)N[C@@H](CO)C(=O)N[C@@H](CCCNC(=N)N)C(=O)NCC(=O)N[C@@H](CC(=O)O)C(=O)N[C@@H](CO)C(=O)O)cc4CC[C@H]3[C@@H]1CC[C@@H]2O ({Acetyl(estradiol-3-yloxy)}-RGDSRGDS-OH) | 0.11 | 21.56 | 564 | 0.626 | 36.42 | 56.6 | 2.91 | 559 | 0.133 | 3.01 | 1.448 | 0.17 | 1.657 | 0.062 | 63.12 |
| CC(C)[C@H](NC(=O)[C@H](CC(=O)O)NC(=O)CNC(=O)[C@H](CCCNC(=N)N)NC(=O)CCC(=O)O[C@H]1CC[C@H]2[C@@H]3CCc4cc(O)ccc4[C@H]3CC[C@]12C)C(=O)O ({Succinyl(O17-estradiol)}-RGDV-OH) | 0.125 | 20.14 | 551 | 0.612 | 33.7 | 54.01 | 3.04 | 560 | 0.149 | 3.26 | 1.55 | 0.178 | 1.672 | 0.064 | 57.49 |
| C[C@]12CC[C@@H]3c4ccc(O)cc4CC[C@H]3[C@@H]1CC[C@@H]2OC(=O)CCC(=O)N[C@@H](CCCNC(=N)N)C(=O)NCC(=O)N[C@@H](CC(=O)O)C(=O)N[C@@H](Cc1ccccc1)C(=O)O ({Succinyl(O17-estradiol)}-RGDF-OH) | 0.109 | 20.56 | 576 | 0.605 | 33.87 | 54 | 3.01 | 568 | 0.135 | 3.21 | 1.266 | 0.16 | 1.64 | 0.06 | 59.36 |
| C[C@]12CC[C@@H]3c4ccc(O)cc4CC[C@H]3[C@@H]1CC[C@@H]2O [ESTRADIOL] | 0.12 | 19.81 | 417 | 0.608 | 32.22 |  | 3.01 | 441 | 0.144 | 3.24 | 1.552 | 0.173 | 1.642 | 0.108 | 57.28 |
| C[C@]12CC[C@@H]3c4ccc(OCC(=O)N[C@@H](CCCNC(=N)N)C(=O)NCC(=O)N[C@@H](CC(=O)O)C(=O)N[C@@H](CO)C(=O)O)cc4CC[C@H]3[C@@H]1CC[C@@H]2O ({Acetyl(estradiol-3-yloxy)}-RGDS-OH) | 0.128 | 20.24 | 582 | 0.605 | 34.08 | 53.89 | 2.98 | 577 | 0.142 | 3.23 | 1.492 | 0.193 | 1.646 | 0.064 | 58.76 |
